# Assay outcomes: PubChem BioAssay, several laboratories
# Only some compounds are listed: those with a hit (about 4.2% of all), similar ones and a draw of the others.
# KCC2 mod: KCC2 (human) Cl- transport modulation | Q9H2X9 | KCC2 cells, thallium flux FluoZin-2 fluorescence | B-score of Tl+ flux slope (higher = more flux/activation; lower = inhibition) at 10 µM | actives 2.2% (n = 190,000) | AID 1456;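 active means thallium flux slope and its plate-corrected score both differing from the plate sample mean at a set confidence after two filtering rounds, in either direction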;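 further: slope of fluorescence scaled to starting intensity during 10 to 20 s after thallium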
# KCNQ1 act: potentiators or activators of human KCNQ1 potassium channel; P51787; CHO-K1 KCNQ1, thallium flux FluxOR fluorescence; stronger effect = higher value; B-score at 10 µM; actives 0.35% (n = 310,000);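 active means fluorescence ratio B-score, a plate-corrected score, at least three library SD, with initial intensity B-score within 5 SD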
#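 Schedule – 37 °C overnight plating, 90-min dark dye load, 20-min compound pretreatment · System – stable KCNQ1 CHO-K1 line · Probe or stimulus – thallium- and potassium-containing depolarizing buffer · Measured by – kinetic FluxOR fluorescence, 10 s baseline plus 110 s post-stimulus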
# hERG rescue: compounds protecting human hERG from proarrhythmic drug block | actives 0.51% (n = 310,000) | activation (rescue from dofetilide block), less the hit threshold, % at 10 µM | Q12809 | CHO-hERG, FluxOR thallium flux, dofetilide IC70 present;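 active means activation above the mean of controls blocked by dofetilide plus 5 SD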;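 further: thallium influx through hERG after potassium depolarization seen as dye fluorescence rise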
# AI-2 QS modul: modulates the Vibrio harveyi AI-2 quorum sensing system; Vibrio harveyi JMH597 AI-2 luminescence/OD600 ratio, 9 h; stronger effect = lower value; strain lacks LuxN and CqsS sensors; 0 = neutral-control median; activity change, % at 7.5 µM; actives 0.4% (n = 300,000); AID 2094; in the data active means activity change below about -75%, passing the limit was not always enough; inconclusive means no clear call, values can overlap the other calls;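 further: luminescence divided by OD600 gain over 9 h not by final OD600 alone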
# Mot1-301 SUMO: inhibitors of SUMOylation pathway: yeast Mot1-301 growth rescue | actives 1% (n = 320,000) | S. cerevisiae Mot1-301 growth rescue, ATP luminescence, 38.5C; percent above DMSO median, 100 means doubled | growth rescue, % at 18.8 µM;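 active means every valid replicate shows activation above 250% relative to neutral control wells; inactive means the rest, any valid replicate at or below 250%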;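 further: OY570 slx delta 5 strain wells were the positive control but not used for scaling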
# KCNQ1 block: blocks the human KCNQ1 potassium channel | CHO-K1 KCNQ1, FluxOR thallium flux fluorescence; stronger effect = higher value | P51787 | actives 1.3% (n = 310,000) | B-score at 10 µM;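 active means compounds whose thallium flux B-score, printed positive for inhibition, exceeds three library SD while starting fluorescence stays within three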;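 further: channel opened by potassium depolarization with thallium stimulus after 20 min compound exposure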
# KCC2 sec1: confirmation of human KCC2 transport modulators. actives 15% (n = 3,700). shares compounds with KCC2 mod. normalised thallium flux (F/F0 slope) at 10 µM. HEK293-KCC2, thallium flux, FluoZin2 fluorescence; stronger effect = higher value;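 active means thallium flux slope above the same plate's solvent-only control mean plus 3 SD; inconclusive means the two replicate wells disagree; inactive means no significant difference from solvent-only control wells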
# KCC2 bumet counter: bumetanide-insensitive thallium flux in KCC2 cells with ouabain, counter-screen. shares compounds with KCC2 mod. AID 1714. HEK293-KCC2 + bumetanide/ouabain, thallium flux FluoZin2; stronger effect = higher value. actives 49% (n = 3,700). normalized thallium flux at 10 µM;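 active means thallium entry rate above the same plate's blocked-transporter control wells by more than 3 SD; inconclusive means the two repeat wells disagree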;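 further: raw slope of fluorescence over initial fluorescence between 10 and 20 s after thallium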
# KCC2 sec2: KCC2 (human) modulation, second secondary assay; shares compounds with KCC2 mod; HEK293-KCC2, thallium flux FluoZin2 fluorescence; actives lie on both sides; F/F0 rise rate, 10–20 s post-thallium; normalized thallium flux at 10 µM; actives 23% (n = 3,700); AID 1715;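 active means thallium flux slope more than 3 SD above or below the plate's solvent-only control mean, mostly below; inconclusive means the two repeat wells disagreed; inactive means no significant shift from solvent-only controls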;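 further: raw slope with 0.1% DMSO as baseline and bumetanide as block control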
# HEK293 Tl flux: acts in parental HEK cells, KCC2 counter-screen; shares compounds with KCC2 mod; HEK293 parental cells, thallium flux FluoZin2, ouabain; baseline-ratio fluorescence slope, 10–20 s after thallium; thallium flux rate (normalised fluorescence) at 10 µM; actives 46% (n = 3,700); AID 1716;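 active means thallium flux rate significantly above the same plate's solvent-only control wells, beyond their mean plus 3 SD; inconclusive means the two replicate wells gave conflicting results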
# KCC2 ouabain: KCC2 (human) modulation, ouabain retest; shares compounds with KCC2 mod; HEK293-KCC2, thallium flux FluoZin2 fluorescence; bidirectional: low = inhibitor, high = activator; raw Tl+ flux slope (below DMSO = inhibition, above = activation) at 10 µM; actives 48% (n = 3,700);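 active means thallium flux slope beyond 3 SD from same-plate DMSO control mean in most replicates, usually higher, sometimes lower; inconclusive means repeat tests gave conflicting results; inactive means no significant difference from controls in most replicates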;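 further: slope of initial-normalized fluorescence between seconds 10 and 20 after thallium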
# HEK counter2: acts in parental HEK cells, second KCC2 counter-screen; shares compounds with KCC2 mod; HEK293 parental, thallium flux FluoZin-2 fluorescence slope; thallium flux slope at 10 µM; actives 33% (n = 3,700); AID 1718;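 active means thallium flux slope above the same plate's solvent-control mean plus 3 SD in both duplicate wells; inconclusive means duplicate wells that disagreed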;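 further: run without ouabain in cells lacking the KCC2 cotransporter; slope of fluorescence scaled to its starting value between 10 and 20 s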
# An asterisk follows results filed as active; i = inactive; ? = inconclusive; . = no result shown.
SMILES,KCC2 mod,KCNQ1 act,hERG rescue,AI-2 QS modul,Mot1-301 SUMO,KCNQ1 block,KCC2 sec1,KCC2 bumet counter,KCC2 sec2,HEK293 Tl flux,KCC2 ouabain,HEK counter2
COc1cc(OC)c(OC)cc1/C=C/c1cc(C(F)(F)F)[nH]c(=O)n1,-4.7*,i,-4,21,-24,i,?,-0.0019*,?,0.003*,0.012*,0.005*
O=C(CCSc1ccccc1)NCCSCc1ccccc1,-3.5*,i,-5,-24,10,i,?,0.0039,0.022*,?,0.013*,?
Cc1csc(NC(C)c2nc3cc(Cl)c(Cl)cc3n2CCCO)n1 (configuration not stated),.,i,-7,5,-2,i,.,.,.,.,.,.
O=C(CSc1nnc(-c2ccccc2O)o1)Oc1ccc(Br)cc1,0.33,i,-12,20,-22,i,.,.,.,.,.,.
COc1ccc(CCNC(=S)NC(=O)c2cccc([N+](=O)[O-])c2)cc1OC,.,i,-11,9,-13,i,.,.,.,.,.,.
CC(=O)Nc1cccc(NC(=O)c2csc(C)c2)c1,.,i,-8,23,-18,i,.,.,.,.,.,.
CC1(C)Cc2c(cnn2-c2ccc(F)cc2)C(NC(=O)C(C)(C)O)C1 (configuration not stated),.,i,-7,25,3,i,.,.,.,.,.,.
CCOCCCNC(=O)c1ccc(-n2c(=S)[nH]c3ccccc3c2=O)cc1,10*,i,-12,25,i,i,?,0.015*,0.031,0.0093*,?,0.01*
Cc1ccc(/C=C2\NC(=S)NC2=O)cc1[N+](=O)[O-],3*,i,-9,16,-3,i,0.015,0.0041,0.03,0.007,0.018,0.0087
Cc1cc(Cl)c(S(=O)(=O)N2CCN(c3ccccc3)CC2)cc1OCC(N)=O,-0.32,i,-12,9,-15,i,.,.,.,.,.,.
COCCN(CC(=O)Nc1cccc(C)c1C)C(=O)c1oc2c(Cl)cccc2c1C,.,.,.,.,-3,.,.,.,.,.,.,.
O=C(NC(=S)Nc1ccc(CN2CCOCC2)cc1)c1ccco1,11*,i,-15,6,-10,i,?,0.034*,0.034,0.013*,0.039*,0.012*
CC(/C=N/Nc1ncc(C)c(=O)[nH]1)=C\c1ccccc1,0.77,i,-9,8,-18,i,.,.,.,.,.,.
CCOc1ccc(C2C(=O)N(C3CCCCC3)CC(=O)N2CC2CCCO2)cc1OC (configuration not stated),.,i,-6,2,-23,i,0.017,0.0048,0.028,0.0072,0.016,0.011
CCOC(=O)C1=C(NC(=S)NC(=O)c2ccccc2)c2ccccc2CC1(C)CC (configuration not stated),5.6*,i,-11,8,-28,i,?,0.033*,0.036,0.015*,?,0.011
O=C(O)CCC(=O)Nc1cc(C(F)(F)F)cc(C(F)(F)F)c1,.,i,-9,0,242,i,.,.,.,.,.,.
CCC(=O)c1ccc(OCC(=O)NCc2ccccc2CN2CCCC2)cc1,.,.,.,.,2,.,.,.,.,.,.,.
COc1cc(-c2c(C#N)c(N)nc(SCc3ccncc3)c2C#N)cc(OC)c1OC,.,i,-16,6,-7,i,0.0085,0.0065,0.029,0.0072,?,?
C=C1c2ccccc2NC(=S)N1Cc1ccc2c(c1)OCO2,9.9*,i,-2,17,140,i,0.0069,0.02*,0.032,0.021*,0.034*,0.017*
COc1ccc(C(=O)OCC(=O)NCC2CCCO2)cc1S(=O)(=O)N1CCCc2ccccc21 (configuration not stated),-0.014,i,-7,3,2,i,.,.,.,.,.,.
COc1ccc(C2=NC(=O)/C(=C\c3cc(OC)c(OC)c(OC)c3)O2)cc1,-0.4,.,.,.,-18,.,.,.,.,.,.,.
Cc1cc(C(=O)COc2cc(F)ccc2[N+](=O)[O-])c(C)n1CC1CCCO1 (configuration not stated),.,.,.,.,11,.,.,.,.,.,.,.
CC(=O)N1CCCc2cc(S(=O)(=O)N(C)Cc3ccccc3)ccc21,-4*,i,-2,7,129,i,0.007,0.0065,0.033,0.0045,?,0.011
COc1ccc(/C=N/N=C/c2ccc(OC)c(OC)c2)cc1OC,1.2,i,-11,4,1,i,.,.,.,.,.,.
S=c1[nH]nc(Nc2ccc(Cl)cc2)s1,1,i,4,-18,-8,i,.,.,.,.,.,.
SMILES,KCC2 mod,KCNQ1 act,hERG rescue,AI-2 QS modul,Mot1-301 SUMO,KCNQ1 block,KCC2 sec1,KCC2 bumet counter,KCC2 sec2,HEK293 Tl flux,KCC2 ouabain,HEK counter2
C/C(=N\NC(=O)c1ccc(Br)cc1)C1C(=O)c2ccccc2C1=O,-5.4*,i,-22,7,-1,i,0.0059,0.0045,0.023*,0.0086,?,0.012
CN(C(=O)c1cccc(C#N)c1)c1nnc(-c2cnccn2)s1,.,i,-3,-8,1,i,0.011,0.0064,0.031,0.0075,0.023,?
FC(F)(F)c1ccc(Cl)c(NC(=S)N/N=C/c2ccccc2Cl)c1,5.4*,i,4,-4,1,i,0.01,0.034*,0.031,0.01*,?,0.0098
CCC(Oc1ccccc1)C(=O)Nc1ncc([N+](=O)[O-])s1 (configuration not stated),-2.8*,i,-10,24,-17,i,0.0077,?,0.033,0.007,0.017*,0.011
COC(=O)c1cc2c(ccn2-c2ccc(F)cc2)n1CC(=O)N1CCN(C(=O)c2ccco2)CC1,-6.7*,.,.,.,11,.,?,?,0.028*,0.0095*,?,0.01
O=C(O)CCCNS(=O)(=O)Cc1ccccc1,-0.12,i,-2,18,4,i,.,.,.,.,.,.
